# Assay results from different studies.
# Target: Aurora kinase C (AURKC, Homo sapiens, UniProt Q9UQB9)
# Sequence (Q9UQB9 1-309, as in one of the studies): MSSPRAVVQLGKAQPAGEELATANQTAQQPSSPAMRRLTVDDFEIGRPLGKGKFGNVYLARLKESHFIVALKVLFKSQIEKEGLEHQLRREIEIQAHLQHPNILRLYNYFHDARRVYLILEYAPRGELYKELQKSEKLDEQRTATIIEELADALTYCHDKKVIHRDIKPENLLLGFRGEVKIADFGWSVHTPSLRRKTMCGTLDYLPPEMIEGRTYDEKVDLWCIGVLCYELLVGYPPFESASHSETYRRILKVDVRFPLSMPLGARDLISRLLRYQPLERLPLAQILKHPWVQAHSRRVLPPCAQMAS
SMILES,read-out,technique,tested at,remaining binding [%]
CN(C)c1ncc(F)c(-c2cnn3ncccc23)n1,binding,,1 µM,100
C=CC(=O)N1CCC(C(=O)NCC(=O)N2CCN(c3nc(-c4cnc(N)nc4C(F)F)nc(N4CCOCC4)n3)CC2)CC1,binding,competition with immobilised ligand,1 µM,100
C[C@@H]1CCN(c2nccc(-c3cnn4ncccc34)n2)C1,binding,,1 µM,98
CC(=O)Nc1c(C(C)=O)c(=O)n(C)c2nc(-c3ccc(Cl)cc3Cl)c(-c3ccc(Cl)cc3)cc12,cell-free assay,competition with immobilised ligand,1 µM,100
CC1CCCN1c1nccc(-c2cnn3ncccc23)n1 (stereo not shown),binding,,1 µM,89
O=C(Nc1c[nH]nc1C(=O)NC1CCNCC1)c1cc(F)cc(F)c1,binding,competition with immobilised ligand,1 µM,84
O=C(c1ccc(Nc2ncc(Cl)c(-c3ccc(Cl)s3)n2)cc1)N1CCC(N2CCCC2)CC1,binding,competition with immobilised ligand,1 µM,2.8
N[C@@H]1CCN(c2nccc(-c3cnn4ncccc34)n2)C1,binding,,1 µM,100
CCN1CCN(Cc2ccc(C(=O)Nc3ccc(C)c(Oc4ccc5c(c4)CC(=O)N5)c3)cc2C(F)(F)F)CC1,binding,competition with immobilised ligand,1 µM,91
O=C(NCCCN1CCOCC1)c1ccc(Nc2ncc(Cl)c(-c3ccc(Cl)s3)n2)cc1,binding,competition with immobilised ligand,1 µM,5.5
CN(c1nccc(-c2cnn3ncccc23)n1)C1CC1,binding,,1 µM,100
COc1ncc2cc3ccccc3nc2c1C#N,cell-free assay,competition with immobilised ligand,5 µM,100
CO[C@H]1CC[C@H](CNc2ccc(S(=O)(=O)NC(=O)c3ccc(N4CCN(CC5=C(c6ccc(Cl)cc6)CC(C)(C)CC5)CC4)cc3Oc3cnc4[nH]ccc4c3)cc2[N+](=O)[O-])CC1,cell-free assay,competition with immobilised ligand,1 µM,87
COc1cnc(Nc2cccc(S(N)(=O)=O)c2)nc1N1CCN(c2ccccc2)CC1,binding,competition with immobilised ligand,1 µM,84
O=C(O)[C@@H]1[C@@H](Cn2nnc3ccccc3c2=O)CC[C@H]1C(=O)c1ccc(OCCC2CCOCC2)cc1,cell-free assay,competition with immobilised ligand,1 µM,100
COc1ccnn2ncc(-c3ccnc(N(C)C)n3)c12,binding,,1 µM,100
Cn1nc(C(F)(F)F)cc1-c1cnc(N2CCc3cc(S(=O)(=O)Nc4c(F)cc(Cl)cc4F)cc(N4CCCC4=O)c32)nc1,cell-free assay,competition with immobilised ligand,1 µM,100
O=C(c1ccc(Nc2nccc(-c3cc4ccccc4s3)n2)cc1)N1CCC(N2CCCC2)CC1,binding,competition with immobilised ligand,1 µM,30
COc1cccc(CNC(=O)c2nc3scc(COCc4ccc(C(=O)O)cc4)c3c(=O)[nH]2)c1,cell-free assay,competition with immobilised ligand,1 µM,67.3
CN(C)c1nccc(-c2cnn3ncccc23)n1,binding,,1 µM,100
COc1cnc(Nc2cccc(S(N)(=O)=O)c2)nc1N1CCN(c2ccccc2)C(=O)C1,binding,competition with immobilised ligand,1 µM,97
COc1ccc2c(c1)O[C@H](c1ccc(OC)c(OC)c1)C[C@@H]2NC(=O)C1(c2ccc3c(c2)OC(F)(F)O3)CC1,cell-free assay,competition with immobilised ligand,1 µM,100
